Reference: ChEMBL document CHEMBL4837248, “Discovery and SAR Evolution of Pyrazole Azabicyclo[3.2.1]octane Sulfonamides as a Novel Class of Non-Covalent N-Acylethanolamine-Hydrolyzing Acid Amidase (NAAA) Inhibitors for Oral Administration” (J Med Chem, 2021)
Active and inactive are the calls of the source. The rule behind the calls is not given here.

Biological target: T1, N-acylethanolamine-hydrolyzing acid amidase (Homo sapiens) (UniProt Q02083)
T1 sequence (whole entry): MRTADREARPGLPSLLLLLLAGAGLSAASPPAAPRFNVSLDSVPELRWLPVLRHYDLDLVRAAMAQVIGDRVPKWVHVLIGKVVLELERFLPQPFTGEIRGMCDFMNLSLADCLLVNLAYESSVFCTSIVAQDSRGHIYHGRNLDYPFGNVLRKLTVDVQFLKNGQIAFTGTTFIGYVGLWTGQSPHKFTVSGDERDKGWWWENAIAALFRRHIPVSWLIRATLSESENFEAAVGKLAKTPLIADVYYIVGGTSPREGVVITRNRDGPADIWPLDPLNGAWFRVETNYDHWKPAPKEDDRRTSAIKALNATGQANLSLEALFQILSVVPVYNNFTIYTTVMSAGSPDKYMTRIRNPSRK
Experiment: Inhibition of ARN14686 probe binding to human NAAA expressed in HEK293 cells preincubated for 2 hrs followed by ARN14686 probe addition and measured after 4 hrs by fluorescence assay
Type: cell-based
Details: time 6.0 hrs
Method in brief: (§1)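 Lysosomal enrichment (0.5 mg/mL) from HEK293 cells overexpressing human NAAA was preincubated 2 h at 37 °C with compound at a final 20 μM (2% DMSO); DMSO-only controls were included. ARN14686 probe (20 μM) was then added at 37 °C for 15 min or 4 h. An Alexa Fluor 545 azide was attached by CuSO4/TCEP/TBTA click chemistry (2 h, 25 °C). Read-out was SDS-PAGE in-gel fluorescence at 532 nm, with Coomassie loading control.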

Compound	inhibition
CCOCc1cnc(O[C@H]2C[C@H]3CC[C@@H](C2)N3S(=O)(=O)c2c(C)n[nH]c2C)cn1	inactive

Biological target: T1, N-acylethanolamine-hydrolyzing acid amidase (Homo sapiens)
Experiment: Inhibition of ARN14686 probe binding to human NAAA expressed in HEK293 cells preincubated for 2 hrs followed by ARN14686 probe addition and measured after 15 mins by fluorescence assay
Type: cell-based
Details: time 135.0 min
Method in brief: as §1

Compound	inhibition
CCOCc1cnc(O[C@H]2C[C@H]3CC[C@@H](C2)N3S(=O)(=O)c2c(C)n[nH]c2C)cn1	Active

Biological target: T1, N-acylethanolamine-hydrolyzing acid amidase (Homo sapiens)
Experiment: Inhibition of recombinant human NAAA expressed in HEK293 cells using PAMCA as fluorogenic substrate at 50 uM preincubated for 30 mins followed by substrate addition and measured after 50 mins by fluorescence assay relative to control
Type: cell-based
Details: not given
Method in brief: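 Lysosomal-type enzyme-enriched lysate from HEK-293 cells stably expressing human NAAA (4 μg protein), preincubated 30 min with compound or 5% DMSO in 100 mM citrate/phosphate pH 4.5 with 3.0 mM DTT, 0.1% NP40, 0.05% BSA, 150 mM NaCl. Reaction started with PAMCA substrate (2 μM), run 50 min at 37 °C. Fluorescence read at ex 355/em 460 nm against enzyme-free background.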

Compound	inhibition
Cc1noc(C)c1S(=O)(=O)N1CCC(Oc2cnccn2)CC1	< 10%
Cc1n[nH]c(C)c1S(=O)(=O)N1C[C@H]2CCC[C@@H](C1)[C@H]2Oc1cnccn1	< 10%
Cc1n[nH]c(C)c1C(=O)N1CCC(Oc2cnccn2)CC1	< 10%
Cc1n[nH]c(C)c1S(=O)(=O)N1[C@@H]2CC[C@H]1C[C@H](Oc1cnccn1)C2	< 10%
COc1n[nH]c(C)c1S(=O)(=O)N1CCC(Oc2cnccn2)CC1	< 10%
O=S(=O)(c1cn[nH]c1)N1CCC(Oc2cnccn2)CC1	< 10%
Cc1n[nH]c(C)c1S(=O)(=O)N1CC(Oc2cnccn2)C1	< 10%
Cc1n[nH]cc1S(=O)(=O)N1CCC(Oc2cnccn2)CC1	< 10%
Cc1nn(C)c(C)c1S(=O)(=O)N1CCC(Oc2cnccn2)CC1	< 10%
Cc1n[nH]c(C)c1S(=O)(=O)N1CCC(Cc2cnccn2)CC1	< 10%
Cc1n[nH]c(C)c1S(=O)(=O)N1CCC(c2cnccn2)CC1	< 10%
Cc1cnn(C)c1S(=O)(=O)N1CCC(Oc2cnccn2)CC1	< 10%
Cc1n[nH]c(C)c1S(=O)(=O)N1CCC(Nc2cnccn2)CC1	< 10%
Cc1n[nH]c(C)c1S(=O)(=O)N[C@H]1CC[C@H](Oc2cnccn2)CC1	< 10%
